The term IC50 denotes the concentration at which inhibition is half-maximal. Read a low IC50 as higher potency. One may read the GI50 as the concentration that inhibits growth by half.

Assay [1] deals with T1, Kinesin-like protein KIF11 (Homo sapiens, UniProt P52732).
T1 sequence (P52732 whole entry): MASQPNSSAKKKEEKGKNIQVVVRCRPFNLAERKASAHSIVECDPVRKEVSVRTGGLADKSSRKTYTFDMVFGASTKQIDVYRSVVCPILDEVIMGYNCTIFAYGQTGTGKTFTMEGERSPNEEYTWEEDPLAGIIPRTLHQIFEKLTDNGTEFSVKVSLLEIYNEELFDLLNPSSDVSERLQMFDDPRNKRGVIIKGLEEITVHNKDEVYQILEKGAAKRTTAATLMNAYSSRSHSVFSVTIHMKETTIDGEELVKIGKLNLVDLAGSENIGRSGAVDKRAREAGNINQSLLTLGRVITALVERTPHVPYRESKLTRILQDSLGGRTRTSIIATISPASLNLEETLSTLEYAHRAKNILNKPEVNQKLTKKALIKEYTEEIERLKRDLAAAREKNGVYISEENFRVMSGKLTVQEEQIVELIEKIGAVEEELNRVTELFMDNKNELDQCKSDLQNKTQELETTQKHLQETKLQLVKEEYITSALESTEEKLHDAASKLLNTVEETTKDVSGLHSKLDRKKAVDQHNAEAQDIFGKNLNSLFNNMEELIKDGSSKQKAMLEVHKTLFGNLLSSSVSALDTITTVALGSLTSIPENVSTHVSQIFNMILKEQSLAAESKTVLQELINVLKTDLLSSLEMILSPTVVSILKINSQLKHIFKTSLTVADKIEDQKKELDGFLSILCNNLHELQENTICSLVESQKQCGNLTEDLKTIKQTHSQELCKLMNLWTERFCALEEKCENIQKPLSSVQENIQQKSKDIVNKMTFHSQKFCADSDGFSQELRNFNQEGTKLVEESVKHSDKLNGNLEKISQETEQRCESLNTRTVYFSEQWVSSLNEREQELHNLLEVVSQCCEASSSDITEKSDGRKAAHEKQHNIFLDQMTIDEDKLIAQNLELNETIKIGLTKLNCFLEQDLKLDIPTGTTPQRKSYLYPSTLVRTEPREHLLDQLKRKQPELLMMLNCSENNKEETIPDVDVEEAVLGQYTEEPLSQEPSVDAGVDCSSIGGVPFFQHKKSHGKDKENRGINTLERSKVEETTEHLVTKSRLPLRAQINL
Briefly: Inhibition of untagged human Eg5 basal ATPase activity. As to conditions: read-out: Ki(app).

In assay [2] the target is T1, Kinesin-like protein KIF11. Briefly: Inhibition of untagged human Eg5 microtubule-stimulated ATPase activity.
Assay [3] is described as follows: Growth inhibition of dog MDCK2 cells. It is filed as functional. Particulars: Canis lupus familiaris, MDCK-II. A digest of the protocol:
(§1)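 Parental lines (MDCKII, LLC-PK1) and matched Pgp-overexpressing lines (MDCKII-MDR1, about 500-fold Pgp; L-MDR1, about 25000-fold Pgp) were tested with and without the Pgp inhibitor LY335979. Each experiment was run at least in triplicate, with 8 wells per concentration. GI50 came from a nonlinear four-parameter sigmoidal concentration-response fit.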

Assay [4] in a line: Growth inhibition of dog MDCK2-MDR1 cells overexpressing human P-glycoprotein. The class given is functional. Particulars: Canis lupus familiaris, MDCK-II. The method in brief:
as §1

A short description of assay [5]: Growth inhibition of dog MDCK2 cells in presence of P-glycoprotein inhibitor LY335979. The class given is functional. Particulars: Canis lupus familiaris, MDCK-II. A digest of the protocol: as §1
A short description of assay [6]: Growth inhibition of dog MDCK2-MDR1 cells overexpressing human P-glycoprotein in presence of P-glycoprotein inhibitor LY335979. The class given is functional. As to conditions: Canis lupus familiaris, MDCK-II. A digest of the protocol:
as §1

Another assay deals with MDCK-II. The assay can be described thus: Ratio of GI50 for dog MDCK2-MDR1 cells overexpressing human P-glycoprotein to GI50 for dog MDCK2 cells. The class given is functional, Canis lupus familiaris.
Assay [7] relates to LLC-PK1. The assay can be described thus: Growth inhibition of pig LLC-PK1 cells. As to conditions: Sus scrofa. The class given is functional. The method in brief:
as §1

Assay [8] concerns LLC-PK1. The assay can be described thus: Growth inhibition of pig LLC-PK1 cells in presence of P-glycoprotein inhibitor LY335979. The class given is functional. Particulars: Sus scrofa. The method in brief:
as §1

A short description of assay [9]: Growth inhibition of pig L-MDR1 cells overexpressing human P-glycoprotein in presence of P-glycoprotein inhibitor LY335979. It is filed as functional. As to conditions: Sus scrofa. The method in brief: as §1
The nature of assay [10]: Growth inhibition of pig L-MDR1 cells overexpressing human P-glycoprotein. It is filed as functional. Particulars: Sus scrofa. The method in brief:
as §1

Assay [11] concerns LLC-PK1. The assay can be described thus: Ratio of GI50 for pig L-MDR1 cells overexpressing human P-glycoprotein to GI50 for pig LLC-PK1 cells. The class given is functional, Sus scrofa. The method in brief: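 MDR ratio is the GI50 in L-MDR1 cells (Pgp-overexpressing) divided by the GI50 in parental LLC-PK1 cells. Each GI50 came from growth inhibition run at least in triplicate, with 8 wells per concentration, fitted by a four-parameter sigmoidal model.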

Structures are written as SMILES. Bounds are passed on as bounds.

For the compound `CC(C)C(SC[C@H](N)C(=O)O)(c1ccccc1)c1ccccc1`, in assay [1], the Ki is 175 nM. In assay [2], this compound displayed a concentration for half-maximal inhibition (IC50) of 1150 nM.

Take `N[C@@H](CSC(c1ccccc1)(c1ccccc1)c1ccc(-c2ccccc2)cc1)C(=O)O`: the GI50 came out at 22700 nM in [3]; 68.5 µM in assay [4]; 20000 nM in assay [5]; 24500 nM in [6]; 77800 nM in the assay on LLC-PK1 [7]; 75.6 µM in the assay with LLC-PK1 [8]. Moreover, the concentration for 50% growth inhibition (GI50) in assay [9] came to 110 µM. In addition, the RatioGI50 in the assay with MDCK-II worked out at 3. Moreover, the Ki in assay [1] was found to be 1350 nM. The compound further came in with an IC50 in assay [2] of 1970 nM.

`N[C@H](CSC(c1ccccc1)(c1ccccc1)c1ccccc1)C(=O)O`: the concentration for 50% growth inhibition (GI50) in assay [3] was determined as 610 nM; in [4], 3.15 µM; in assay [5] it was 920 nM; in [6], 780 nM; in the assay with LLC-PK1 [7], 940 nM; in assay [10], 36.6 µM. Moreover, the figures for the GI50 (in the assay with LLC-PK1 [8]; in assay [9]) were 1.07 µM and 4.46 µM, respectively.

Regarding `N[C@@H](CSC(c1ccccc1)(c1ccccc1)c1ccccc1)C(=O)O` [S-TRITYL-L-CYSTEINE], the concentration for 50% growth inhibition (GI50) in assay [3] came to 860 nM; in assay [4] it was 2.3 µM; in assay [5] it was 890 nM; in assay [6] it was 580 nM; in the assay with LLC-PK1 [7], 1060 nM; in assay [10], 33 µM. In addition, the GI50 in the assay with LLC-PK1 [8] came to 1.11 µM; in assay [9], 3.02 µM.

As for `CCCCC(SC[C@H](N)C(=O)O)(c1ccccc1)c1ccccc1`, the Ki in [1] is under 50 nM. This compound also returned a 50% inhibitory concentration (IC50) in assay [2] of 319 nM.

Consider `N[C@@H](CSC(c1ccccc1)(c1ccccc1)c1ccc(C2CCCCC2)cc1)C(=O)O`, for which the GI50 amounted to 24300 nM in assay [3]; 50.8 µM in [4]; 17600 nM in [5]; 17900 nM in assay [6]; 47900 nM with LLC-PK1 [7]; 64.9 µM in the assay on LLC-PK1 [8]. Further, in assay [9], the concentration for 50% growth inhibition (GI50) stood at 56.9 µM. The RatioGI50 with MDCK-II is listed as 2.1. Besides, the Ki in assay [1] is 3260 nM. This compound also yielded an IC50 in [2] of 1580 nM.

`CCCCc1ccc(C(SC[C@H](N)C(=O)O)(c2ccccc2)c2ccccc2)cc1`: the Ki in [1] came out at 84.2 nM. This compound displayed a 50% inhibitory concentration (IC50) in assay [2] of 93.3 nM.

In the case of `CC[C@]1(O)C[C@H]2CN(CCc3c([nH]c4ccccc34)[C@@](C(=O)OC)(c3cc4c(cc3OC)N(C=O)[C@H]3[C@@](O)(C(=O)OC)[C@H](OC(C)=O)[C@]5(CC)C=CCN6CC[C@]43[C@@H]65)C2)C1` [VINCRISTINE], the 50% growth inhibitory concentration (GI50) worked out at 2650 nM in assay [3]; 107 µM in assay [4]; 430 nM in [5]; 340 nM in assay [6]; 30 nM in the assay on LLC-PK1 [7]; 2.1 µM in assay [10]. For the same compound, the figures for the RatioGI50 in the assay on MDCK-II and in the assay on LLC-PK1 [11] were 40.3 and 70, respectively.

With `CC(C)(C)c1ccc(C(SC[C@H](N)C(=O)O)(c2ccccc2)c2ccccc2)cc1`, the concentration for 50% growth inhibition (GI50) in assay [3] was 2860 nM; in assay [4] it was 19.5 µM; in [5] it was 2480 nM; in [6], 3010 nM; with LLC-PK1 [7], 4280 nM; in the assay with LLC-PK1 [8], 5.41 µM. In assay [9], the 50% growth inhibitory concentration (GI50) was 13.5 µM. The RatioGI50 is reported as 6.8 in the assay with MDCK-II and over 12.5 with LLC-PK1 [11]. Besides, the Ki in assay [1] came to 429 nM. In [2], this compound showed a concentration for half-maximal inhibition (IC50) of 1240 nM.

As for `COc1ccc(C(SC[C@H](N)C(=O)O)(c2ccccc2)c2ccccc2)cc1`, the 50% growth inhibitory concentration (GI50) in assay [3] came out at 220 nM; in [4] it was 0.54 µM; in assay [5], 240 nM; in [6] it was 80 nM; in the assay on LLC-PK1 [7] it was 1660 nM; in assay [10], 6.91 µM. Besides, the GI50 was found to be 2.05 µM with LLC-PK1 [8] and 1.65 µM in assay [9].

Take `CCC(CC)C(SC[C@H](N)C(=O)O)(c1ccccc1)c1ccccc1`: the Ki in assay [1] worked out at 302 nM. The compound also had an IC50 in assay [2] of 1630 nM.

On to `N[C@@H](CSC(c1ccccc1)(c1ccccc1)c1cccs1)C(=O)O`, for which the Ki in [1] came out at 58300 nM. This compound returned an IC50 in assay [2] of 41700 nM.

Take `NC(CSC(c1ccccc1)(c1ccccc1)c1ccc(C(=O)O)cc1)C(=O)O` (stereo not given): the Ki in assay [1] was determined as 2540 nM. The compound further gave a concentration for half-maximal inhibition (IC50) in [2] of 14100 nM.

Values taken from ChEMBL document CHEMBL1687930 (J Med Chem, 2011).
